Screening results from PubChem BioAssay.
CHRM1 PAM = human M1 muscarinic receptor positive allosteric modulators, primary screen, CHO-K1 cells, Fluo-8 calcium fluorescence, 1536-well; Muscarinic acetylcholine receptor M1 (Homo sapiens), P11229; CHO-K1 hM1, ACh EC20; 0% = ACh EC20, 100% = maximal ACh; activation, % at 3 µM; 360,000 compounds, 0.088% hits; AID 588819, 2011; in the data active = activation above about 19%, passing the limit was not always enough
M1 antag = human M1 muscarinic receptor antagonists, primary screen, CHO-K1 cells, Fluo-8 calcium fluorescence, 1536-well; AID 588852, 2011; CHO-K1 hM1, ACh EC80 antagonist; 360,000 compounds, 1.3% hits; inhibition, % at 3 µM; Muscarinic acetylcholine receptor M1 (Homo sapiens), P11229;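 active = percent inhibition above its own plate's cutoff, namely the mean of that plate's compound wells plus 3 SD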;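 note: peak over basal fluorescence ratio during 140 s after agonist addition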
TAAR1 antag = human TAAR1 antagonists, primary screen, Fluo-8 calcium fluorescence, CHO RD-HGA16 cells; inhibition, % at 3 µM; antagonist; 360,000 compounds, 1.5% hits;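 active = inhibition above a per-plate cutoff, the mean inhibition of test compounds on that plate plus 3 SD, cut at about 49% in these data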
Target sequence (Q96RJ0 whole entry, looked up): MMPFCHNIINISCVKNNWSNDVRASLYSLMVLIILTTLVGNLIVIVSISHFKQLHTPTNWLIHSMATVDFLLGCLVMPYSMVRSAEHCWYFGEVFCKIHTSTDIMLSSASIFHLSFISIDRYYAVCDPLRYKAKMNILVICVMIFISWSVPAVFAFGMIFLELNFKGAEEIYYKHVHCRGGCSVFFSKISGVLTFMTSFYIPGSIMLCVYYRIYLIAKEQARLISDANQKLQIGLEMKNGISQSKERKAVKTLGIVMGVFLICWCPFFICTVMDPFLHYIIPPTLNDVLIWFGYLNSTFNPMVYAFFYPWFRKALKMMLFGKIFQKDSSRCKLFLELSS
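Test system: RD-HGA16 CHO cells with stable hTAAR1 and Gα16 / Probe or stimulus: EC80 β-phenethylamine stimulus / Times: seeding 17-24 h prior, 75-min 37 °C, 30-min RT dye loading / Detection: Fluo-8 calcium-sensitive fluorescence / Read-out basis: % inhibition scaled between DMSO and EC80 PEA controls / Repeats: singlicate, one well per test compound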
TAAR1 ag = human TAAR1 agonists, primary screen, Fluo-8 calcium fluorescence, CHO RD-HGA16 cells; activation, % at 3 µM; Trace amine-associated receptor 1 (Homo sapiens), Q96RJ0; 360,000 compounds, 0.99% hits; vehicle wells 0%, saturating PEA agonist 100%;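 active = activation above the mean activation of all test compounds in the run plus 3 SD, cut at about 38% in these data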
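Signal – calcium-sensitive Fluo-8 signal, excitation 470-495, emission 515-575 nm · System – RD-HGA16 (CHO) cells co-expressing Gα16 and hTAAR1 · Incubation – 17-24 h seeding, 75 min 37 °C dye, 30 min RT · Compound dosing – 3 µM single concentration · Repeats – no replicates (n 1)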
M1 ag = human M1 muscarinic receptor agonists, primary screen, Fluo-8 calcium fluorescence, CHO-K1 cells, HTS; activation, % at 3 µM; AID 588814, 2011; CHO-K1 hM1, agonist mode; 0% DMSO, 100% acetylcholine EC100; 360,000 compounds, 0.33% hits;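 active = activation above the run's mean compound activation plus 3 SD, cut at about 16% in these data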;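 note: peak over basal fluorescence ratio within a 140 s kinetic read after compound addition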
Numbers stand for hits; n = inactive; x = not tested or not shown. In the library only some 3.4% were active in any assay of this set; here they are far more common.

SMILES	CHRM1 PAM	M1 antag	TAAR1 antag	TAAR1 ag	M1 ag
CCc1c(C)nc2ncnn2c1N1CCN(S(=O)(=O)c2ccc(OC)cc2)CC1	n	n	n	n	n
O=C(N[C@@H](Cc1ccccc1)C(=O)N1CCC2(CC1)NCCc1[nH]cnc12)c1cccc(Br)c1	n	39	n	n	n
CCCN1CCCCC(NC(=O)c2ccccc2OC)C1=O (stereo unspecified)	x	x	n	n	x
CC(=O)c1ccc(N2CCN(CC(O)COC(c3ccccc3)c3ccccc3)CC2)cc1 (stereo unspecified)	n	91	n	n	n
COC(=O)c1sccc1NC(=O)C1CC1	n	n	n	n	n
O=C(C[C@H]1CC[C@H](NC(=O)C2CCOCC2)[C@@H](CO)O1)NCc1ccncc1	x	x	n	n	x
CCOC(=O)N1CCN(C(=O)C2CCN(C(=O)c3ccccc3C)CC2)CC1	n	n	n	66	n
CCOC(=O)C1(C)CCCN(C(=O)Cc2ccc3ccccc3c2)C1 (stereo unspecified)	n	n	n	n	n
Cc1cc(Cl)c(OCCCNCc2ccccc2)c(Br)c1	n	n	n	44	n
O=C(NCc1cccnc1)c1ccc(CN2CCc3ccccc3C2)cc1	n	n	n	n	n
CC1=C(C(=O)N(C(C)C)C(C)C)CC(CC(=O)NCC2CCCCC2)C(=O)N1Cc1ccc(C(C)(C)C)cc1 (stereo unspecified)	x	x	n	n	x
CCC[C@@H](CN1CCC[C@H]1CN1C(N)=NC[C@H]1CC(C)C)N1C[C@@H]([C@H](C)CC)N(CCc2ccc(Cl)c(Cl)c2)C1=N	n	38	n	n	n
O=C(NC1CCCCC1)C(c1ccncc1)n1c(=O)c(-c2cc3ccccc3[nH]2)nc2ccccc21 (stereo unspecified)	x	x	n	n	x
COc1ccc(N2CCN(C(=O)CN3CCN(C(c4ccccc4)c4ccccc4)CC3)CC2)cc1	n	65	n	n	n
Nc1nc(COC(=O)C2CC(=O)N(CCc3ccccc3)C2)nc(Nc2ccccc2)n1 (stereo unspecified)	n	n	n	n	n
CCOC(=O)C1CCCN(CCC(=O)Nc2cccc(C)c2)C1 (stereo unspecified)	n	n	n	n	42.6
O=C1C2CSCN2C(=O)CN1CCCN1CCN(C(c2ccccc2)c2ccccc2)CC1 (stereo unspecified)	n	62	n	n	n
Cc1cccc(CN2CCSCCS2(=O)=O)c1	x	x	n	n	x
COc1cccc(C(=O)/C=C/Nc2ccc(S(=O)(=O)Nc3ccc(C(C)=O)cc3)cc2)c1	n	n	n	n	n
COc1cccc(-c2c(C(=O)N/N=C/c3cccnc3)nnn2-c2nonc2N)c1	n	n	n	n	n
CN(C)c1cc[n+](CC(=O)N2c3ccccc3Sc3ccccc32)cc1	n	99.7	n	n	n
CCOC(=O)C1=C[C@@H](CC)N(S(=O)(=O)c2ccc(C)cc2)[C@H]1c1ccccc1	n	n	n	n	n
COC(=O)c1ccc2c(=O)n(CC3CCCO3)c(SCC(=O)Nc3ccccc3OC)nc2c1 (stereo unspecified)	n	n	51	n	n
c1ccc(N=NC2=NN(c3ccccc3)CS2)cc1	n	n	n	n	n
Cc1cc(C)n(CC(=O)N2c3ccccc3Sc3ccc(C(F)(F)F)cc32)n1	n	62	n	n	n
SMILES	CHRM1 PAM	M1 antag	TAAR1 antag	TAAR1 ag	M1 ag
CSCCC(c1nc2ccccc2[nH]1)n1c(-c2cc(C(F)(F)F)cc(C(F)(F)F)c2)nc2ccccc21 (stereo unspecified)	x	x	n	n	x
O=C(O)CCc1ccc(-c2ccccc2)n1CC(=O)O	n	n	n	n	n
C[C@H](O)[C@@H]1C(=O)N2CCc3c([nH]c4cccc(-c5ccccc5)c34)[C@@H]2C[C@@H]1N(C)CC1CCCCC1	x	x	n	n	x
CC(C)Oc1ccc(CN2CCC(n3nccc3NC(=O)CCc3ccccc3)CC2)cc1	n	n	n	n	n
CCCN1C(=O)/C(=C/c2ccc(N3CCCC3)c(C)c2)NC1=S	n	58.7	99.2	129.0	46.9
COc1ccc(O)c(/C=N/Nc2nc(C)cc(-c3ccccc3)n2)c1	n	n	n	n	n
COc1ccc(CCNc2ncnc3sc(C)cc23)cc1OC	n	41.0	n	n	n
O=C(CN1CCOCC1)Nc1ccccc1Sc1ccc(Cl)cc1	n	22.4	n	n	n
CCOC(=O)N1c2ccccc2Sc2ccccc21	n	n	n	n	n
CCCCNc1c(-c2ccc(-c3ccc(OC)cc3)c(OC)c2)nc2ccccn12	n	n	72	n	n
CC(=O)c1c(C)[nH]c(C(=O)OCc2ccccc2)c1C	n	n	n	n	n
O=C(CN1CCCCC1)NCC1(c2ccccc2)CCCC1	n	40.4	n	n	n
Cc1ccc(O)c([C@H](CCN(C(C)C)C(C)C)c2ccccc2)c1	n	100.4	n	n	n
C[C@H](CO)N1C[C@H](C)[C@@H](CN(C)C(=O)C2CC2)OCc2cn(nn2)CCCC1=O	x	x	n	n	x
CC1C(=O)N2CCCc3cc(NC(=O)C(=O)NCCN4CCOCC4)cc1c32 (stereo unspecified)	n	36.6	n	n	n
O=[N+]([O-])c1ccc(CN2CCC(Cc3ccccc3)CC2)cc1	n	39	n	n	n
CC(=O)Nc1cc(-c2cccc(F)c2)cn2c(-c3ccc(F)cc3)cnc12	n	n	56	n	n
CCN(CC)S(=O)(=O)c1ccc(/C=C/C(=O)OCC(=O)Nc2cccnc2Cl)cc1	n	n	49	n	n
c1ccc(C[C@H]2CN=C(Nc3ccccc3)N2CC2CCCCCC2)cc1	n	n	n	n	n
COc1ccc(C(=O)Nc2ccc(NC(C)=O)cc2)cc1S(=O)(=O)N1CCCC1	n	n	n	n	n
O=C(CSc1nnc(CN2CCCC2)n1-c1ccccc1)c1ccc2c(c1)OCO2	n	n	n	n	n
COc1cccc(CNC(=O)[C@H]2CCCN2C(=O)[C@H]2CCCN2C(=O)c2ccc(OC(F)(F)F)cc2)c1	x	x	n	n	x
Cc1cc(O)cc(=O)n1-c1cc(C(F)(F)F)cc(C(F)(F)F)c1	x	x	n	n	x
CC(=O)NCCOc1cccc2ccccc12	n	n	n	n	n
CCC(=O)Nc1nnc(SCCN2CCOCC2)s1	n	33	n	n	n
CC(=O)c1ccc(OCC(O)CN2CCN(c3ccc(F)cc3)CC2)cc1 (stereo unspecified)	n	n	n	n	n
CCn1c(C)nc2cc(C(=O)NNC(=O)Nc3ccc(Cl)c(Cl)c3)ccc21	x	x	n	41	x
O=C(CSc1nnnn1-c1cccc2c1CCCC2)N1CCCCC1	n	n	n	45	n
